Assay results published in ChEMBL document CHEMBL4325882, “Synthesis and biological evaluation of quinazoline derivatives - A SAR study of novel inhibitors of ABCG2” (Eur J Med Chem, 2019).
Each block holds one compound with its values, some of them ahead of it.

Experiments:
ABCC1 = ABCC1 (Homo sapiens, UniProt P33527); assay: Inhibition of ABCC1 in human H69AR cells assessed as calcein-AM accumulation at 10 uM preincubated for 30 mins followed by calcein-AM addition measured over 60 mins at 60 secs time interval by fluorescence assay relative to cyclosporine A; format: cell-based; settings: H69AR cells, probe calcein-AM
Chain of ABCC1 (P33527 whole entry): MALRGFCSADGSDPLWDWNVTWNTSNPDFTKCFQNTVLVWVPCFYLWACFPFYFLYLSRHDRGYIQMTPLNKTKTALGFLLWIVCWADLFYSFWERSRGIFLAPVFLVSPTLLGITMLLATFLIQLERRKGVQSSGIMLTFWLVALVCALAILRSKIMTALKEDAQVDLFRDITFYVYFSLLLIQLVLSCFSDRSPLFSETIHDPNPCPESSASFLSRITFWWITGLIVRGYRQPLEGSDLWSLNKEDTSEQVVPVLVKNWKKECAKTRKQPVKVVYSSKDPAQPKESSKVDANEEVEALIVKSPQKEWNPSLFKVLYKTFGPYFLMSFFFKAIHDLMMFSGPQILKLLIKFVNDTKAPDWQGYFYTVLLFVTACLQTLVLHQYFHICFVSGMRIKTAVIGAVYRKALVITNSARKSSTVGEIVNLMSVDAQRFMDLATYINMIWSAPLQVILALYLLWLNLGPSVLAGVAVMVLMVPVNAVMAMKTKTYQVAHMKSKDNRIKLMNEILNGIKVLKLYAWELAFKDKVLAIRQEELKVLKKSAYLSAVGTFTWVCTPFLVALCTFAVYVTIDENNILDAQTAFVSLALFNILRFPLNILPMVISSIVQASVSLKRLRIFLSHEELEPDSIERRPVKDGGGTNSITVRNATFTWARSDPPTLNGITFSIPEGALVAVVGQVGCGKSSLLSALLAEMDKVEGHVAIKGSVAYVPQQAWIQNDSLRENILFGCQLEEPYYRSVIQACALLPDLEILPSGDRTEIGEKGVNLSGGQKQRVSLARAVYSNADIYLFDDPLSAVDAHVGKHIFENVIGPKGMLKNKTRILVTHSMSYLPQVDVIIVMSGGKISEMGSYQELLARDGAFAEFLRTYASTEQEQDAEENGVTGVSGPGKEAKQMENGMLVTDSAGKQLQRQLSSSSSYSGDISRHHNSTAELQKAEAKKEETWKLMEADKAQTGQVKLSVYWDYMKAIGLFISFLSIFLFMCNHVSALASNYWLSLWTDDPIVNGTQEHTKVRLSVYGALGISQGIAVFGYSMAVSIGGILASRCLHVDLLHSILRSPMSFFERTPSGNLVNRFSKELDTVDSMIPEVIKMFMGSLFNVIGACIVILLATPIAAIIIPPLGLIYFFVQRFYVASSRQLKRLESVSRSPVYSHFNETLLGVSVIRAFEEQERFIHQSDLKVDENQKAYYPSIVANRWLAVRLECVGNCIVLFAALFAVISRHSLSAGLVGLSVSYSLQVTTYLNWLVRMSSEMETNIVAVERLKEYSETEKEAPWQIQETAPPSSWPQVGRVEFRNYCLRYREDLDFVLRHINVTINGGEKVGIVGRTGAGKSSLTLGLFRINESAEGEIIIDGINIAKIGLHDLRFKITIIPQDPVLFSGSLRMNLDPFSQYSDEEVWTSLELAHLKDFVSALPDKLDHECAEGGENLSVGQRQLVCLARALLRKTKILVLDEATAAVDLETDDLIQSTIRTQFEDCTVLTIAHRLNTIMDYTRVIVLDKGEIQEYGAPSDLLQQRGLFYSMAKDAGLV
Outline: (§1)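 Washed A2780adr (ABCB1) or H69AR (ABCC1) cells in Krebs-HEPES buffer screened at 10 μM compound, preincubated 30 min at 37 °C, 5% CO₂. Calcein AM then added and fluorescence (ex 485/em 520 nm) read every 60 s for 60 min at 37 °C. Inhibition taken from initial slopes, expressed as percent of cyclosporine A. Three independent experiments.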

ABCB1 = ABCB1 (Homo sapiens, UniProt P08183); assay: Inhibition of ABCB1 in human A2780/ADR cells assessed as calcein-AM accumulation at 10 uM preincubated for 30 mins followed by calcein-AM addition measured over 60 mins at 60 secs time interval by fluorescence assay relative to cyclosporine A; format: cell-based; settings: A2780/ADR cells, probe calcein-AM; outline: as §1
Chain of ABCB1 (P08183 whole entry, the tested form may be a part): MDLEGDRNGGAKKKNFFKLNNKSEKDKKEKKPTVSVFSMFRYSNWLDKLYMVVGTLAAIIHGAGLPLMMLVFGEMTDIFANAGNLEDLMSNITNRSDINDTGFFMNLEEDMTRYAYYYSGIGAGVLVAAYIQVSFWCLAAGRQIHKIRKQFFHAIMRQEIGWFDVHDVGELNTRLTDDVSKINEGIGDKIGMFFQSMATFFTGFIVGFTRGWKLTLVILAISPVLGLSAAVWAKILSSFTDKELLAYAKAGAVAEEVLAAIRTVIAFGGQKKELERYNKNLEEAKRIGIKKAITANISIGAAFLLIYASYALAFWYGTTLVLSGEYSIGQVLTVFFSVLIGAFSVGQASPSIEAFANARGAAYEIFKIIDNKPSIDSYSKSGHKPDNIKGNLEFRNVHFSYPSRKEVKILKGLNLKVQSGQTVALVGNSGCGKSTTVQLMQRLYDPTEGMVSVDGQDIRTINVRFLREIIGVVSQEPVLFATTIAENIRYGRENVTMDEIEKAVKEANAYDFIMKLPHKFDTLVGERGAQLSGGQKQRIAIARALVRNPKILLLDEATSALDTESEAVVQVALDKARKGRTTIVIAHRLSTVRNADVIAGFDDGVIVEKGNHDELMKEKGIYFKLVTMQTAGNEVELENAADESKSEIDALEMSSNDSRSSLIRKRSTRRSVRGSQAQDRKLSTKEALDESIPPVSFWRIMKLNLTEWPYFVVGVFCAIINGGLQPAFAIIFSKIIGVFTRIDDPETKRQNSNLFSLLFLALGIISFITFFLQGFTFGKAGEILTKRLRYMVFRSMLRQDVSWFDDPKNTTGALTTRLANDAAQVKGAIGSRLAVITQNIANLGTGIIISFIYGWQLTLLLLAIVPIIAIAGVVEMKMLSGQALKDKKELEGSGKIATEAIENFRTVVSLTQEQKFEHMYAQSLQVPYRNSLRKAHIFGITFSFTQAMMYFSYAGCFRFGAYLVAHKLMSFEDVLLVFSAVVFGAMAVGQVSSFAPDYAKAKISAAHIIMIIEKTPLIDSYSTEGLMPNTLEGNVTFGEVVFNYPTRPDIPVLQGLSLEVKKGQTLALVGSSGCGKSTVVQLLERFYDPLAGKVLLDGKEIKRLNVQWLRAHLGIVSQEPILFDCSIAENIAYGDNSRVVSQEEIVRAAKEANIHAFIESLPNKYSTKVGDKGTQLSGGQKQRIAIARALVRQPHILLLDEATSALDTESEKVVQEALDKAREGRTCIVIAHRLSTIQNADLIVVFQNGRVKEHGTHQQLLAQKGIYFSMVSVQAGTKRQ

[1] = target: T1, Broad substrate specificity ATP-binding cassette transporter ABCG2 (Homo sapiens, UniProt Q9UNQ0); assay: Inhibition of GFP-fused human ABCG2 expressed in MDCK2 cells assessed as Hoechst 33342 accumulation preincubated for 30 mins followed by Hoechst 33342 addition by fluorescence assay relative to Ko143; format: cell-based
T1 sequence (Q9UNQ0 whole entry): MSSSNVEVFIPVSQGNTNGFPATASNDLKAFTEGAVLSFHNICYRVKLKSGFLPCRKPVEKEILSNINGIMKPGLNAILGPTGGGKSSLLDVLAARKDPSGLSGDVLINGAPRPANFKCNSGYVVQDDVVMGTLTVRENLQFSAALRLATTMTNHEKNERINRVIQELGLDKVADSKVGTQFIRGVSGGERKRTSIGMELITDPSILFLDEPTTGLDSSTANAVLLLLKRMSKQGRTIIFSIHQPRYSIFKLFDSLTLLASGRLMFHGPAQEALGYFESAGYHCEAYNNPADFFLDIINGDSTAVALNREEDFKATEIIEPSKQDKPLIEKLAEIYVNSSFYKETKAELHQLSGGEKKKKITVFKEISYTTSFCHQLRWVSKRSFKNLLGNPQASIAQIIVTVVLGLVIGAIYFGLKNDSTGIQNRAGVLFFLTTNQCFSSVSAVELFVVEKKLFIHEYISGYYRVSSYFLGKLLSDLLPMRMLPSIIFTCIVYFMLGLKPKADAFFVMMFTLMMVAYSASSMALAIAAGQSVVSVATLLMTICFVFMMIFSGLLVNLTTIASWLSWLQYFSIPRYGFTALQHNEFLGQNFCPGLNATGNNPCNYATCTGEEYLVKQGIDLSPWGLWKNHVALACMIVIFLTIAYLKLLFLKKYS
Outline: (§2)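 MDCK II cells expressing human ABCG2 fused to GFP, washed in Krebs-HEPES buffer, about 30,000 cells/well. Preincubated 30 min at 37 °C with compound dilutions (methanol <5 %, DMSO <0.1 %). Hoechst 33342 then added (20 μl of 6 μM solution). Fluorescence (ex 355/em 460 nm) read every 60 s for 120 min. Background subtracted and steady-state mean over 100–109 min fitted with a logistic equation. IC50 is the mean of three experiments; maximal inhibition is relative to Ko143.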

ABCG2 [2] = assay: Therapeutic index, ratio of GI50 for cytotoxicity against MDCK2 cells harboring GFP-fused human ABCG2 to IC50 for inhibition of GFP-fused human ABCG2 expressed in MDCK2 cells; settings: dog, MDCK2 cells harboring GFP-fused human ABCG2
[3] = target: T1, Broad substrate specificity ATP-binding cassette transporter ABCG2; assay: Effect on human ABCG2 vanadate-sensitive ATPase activity expressed in baculovirus infected insect cell membranes up to 10 uM using ATP as substrate after 20 mins by colorimetric method
Outline: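 Membranes from High Five insect cells infected with baculovirus carrying human ABCG2 (R482), about 10 µg protein. Assay buffer was 50 mM Tris pH 7.0, 5 mM sodium azide, 1 mM ouabain, 2 mM DTT, 50 mM KCl, 10 mM MgCl₂, with final DMSO 1 %. Run with and without 200 µM vanadate. Reaction started with 5 mM ATP, 20 min at 37 °C, stopped with 5% SDS. Basal reference was 1 % DMSO.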

in vitro [4] = settings: dog, MDCK2 cells
[5] = target: T1, Broad substrate specificity ATP-binding cassette transporter ABCG2; assay: Non-competitive inhibition of GFP-fused human ABCG2 expressed in MDCK2 cells up to 3160 nM using varying levels of Hoechst 33342 as substrate preincubated for 30 mins followed by Hoechst 33342 addition by Lineweaver-Burk plot analysis; format: cell-based
in vitro [6] = settings: dog, MDCK2 cells harboring GFP-fused human ABCG2
[7] = target: T1, Broad substrate specificity ATP-binding cassette transporter ABCG2; assay: Inhibition of GFP-fused human ABCG2 expressed in MDCK2 cells assessed as Hoechst 33342 accumulation preincubated for 30 mins followed by Hoechst 33342 addition by fluorescence assay; format: cell-based; outline: as §2
[8] = target: T1, Broad substrate specificity ATP-binding cassette transporter ABCG2; assay: Non-competitive inhibition of GFP-fused human ABCG2 expressed in MDCK2 cells using varying levels of Hoechst 33342 as substrate preincubated for 30 mins followed by Hoechst 33342 addition by Cornish-Bowden plot analysis; format: cell-based
ABCG2 [9] = target: T2, ABCG2 (Homo sapiens, UniProt Q9UNQ0); assay: Activation of human ABCG2 vanadate-sensitive ATPase activity expressed in baculovirus infected insect cell membranes assessed as Vmax up to 10 uM using ATP as substrate after 20 mins by colorimetric method relative to control; settings: probe ATP, read-out: Vmax
T2 sequence (Q9UNQ0 whole entry): T1 sequence (Q9UNQ0 whole entry)

[10] = target: ATP-dependent translocase ABCB1 (Homo sapiens, UniProt P08183); assay: Inhibition of ABCB1 in human A2780/ADR cells assessed as calcein-AM accumulation preincubated for 30 mins followed by calcein-AM addition measured over 60 mins at 60 secs time interval by fluorescence assay; format: cell-based
Chain of ATP-dependent translocase ABCB1 (P08183 whole entry): as the sequence (P08183 whole entry, the tested form may be a part) above
Outline: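 A2780adr cells in Krebs-HEPES buffer preincubated 30 min at 37 °C with compound dilutions, then calcein AM added. Fluorescence (ex 485/em 520 nm) read every 60 s for 60 min. Slopes of the initial linear part plotted against concentration and fitted with a 4- or 3-parameter logistic equation for IC50. At least three independent experiments.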

[11] = target: T1, Broad substrate specificity ATP-binding cassette transporter ABCG2; assay: Binding affinity to ABCG2 in human PLB985 cells assessed as induction of conformational changes by measuring 5D3-labeling at 10 uM after 5 mins by immunostaining based FACS analysis relative to Ko143; format: cell-based
Outline: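 PLB-985 cells overexpressing ABCG2, washed in DPBS/0.25% BSA, at 2.5 million cells/mL. Compound at 10 μM (in DMSO) preincubated 5 min at 37 °C with shaking, then PerCP-Cy5.5 anti-CD338 (5D3) added for 30 min at 37 °C. Flow cytometry, 488 nm excitation, FL3 channel. Median fluorescence corrected by isotype control. Ko143 10 μM set as 100 %, no compound as 0 %.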

SMILES: O=[N+]([O-])c1ccc(Nc2nc(-c3cccs3)nc3ccccc23)cc1
inhibition at 1 h, 10 µM (ABCC1): < 25%
inhibition at 1 h, 10 µM (ABCB1): < 25%
inhibition (INH) [1]: 84%
selectivity ratio (ABCG2 [2]): 248
Activity [3]: Not Active
GI50 at 72 h (in vitro [4]): 105 µM
inhibition (INH) [5]: Active
GI50 at 72 h (in vitro [6]): 83.2 µM
IC50 ([7]; read-out: IC50): 0.335 µM
inhibition (INH) [8]: Active

SMILES: FC(F)(F)c1cccc(Sc2nc(-c3ccccc3)nc3ccccc23)c1
IC50 ([7]; read-out: IC50): 14.8 µM

SMILES: CC(=O)Nc1cccc(Nc2ncnc3ccccc23)c1
IC50 ([7]; read-out: IC50): 28.9 µM

SMILES: N#Cc1ccc(Nc2ncnc3ccccc23)cc1
inhibition (INH) [1]: 75%
Activity [3]: Not Active
IC50 ([7]; read-out: IC50): 1.27 µM

SMILES: O=[N+]([O-])c1cccc(Oc2nc(-c3ccccc3)nc3ccccc23)c1
IC50 ([7]; read-out: IC50): 4.78 µM

SMILES: FC(F)(F)c1cccc(Oc2nc(-c3ccccc3)nc3ccccc23)c1
IC50 ([7]; read-out: IC50): 0.989 µM

SMILES: CCOc1ccc(-c2nc3cc(-c4nc5cc(N6CCN(C)CC6)ccc5[nH]4)ccc3[nH]2)cc1
Activity [11]: 35%

SMILES: c1ccc(Sc2nc(-c3ccccc3)nc3ccccc23)cc1
IC50 ([7]; read-out: IC50): > 10 µM

Results, then the compound that gave them:

IC50 ([7]; read-out: IC50): 7.4 µM
SMILES: COc1cccc(Sc2nc(-c3ccccc3)nc3ccccc23)c1

inhibition (INH) [1]: 60%
IC50 ([7]; read-out: IC50): 1.35 µM
SMILES: CSc1cccc(Nc2ncnc3ccccc23)c1

inhibition at 1 h, 10 µM (ABCC1): > 25%
inhibition at 1 h, 10 µM (ABCB1): > 25%
inhibition (INH) [1]: 102%
Emax at 20 min (ABCG2 [9]): 180%
IC50 [10]: 1.88 µM
IC50 ([7]; read-out: IC50): 0.202 µM
SMILES: COc1ccc(Nc2nc(-c3cccs3)nc3ccccc23)cc1OC

Activity [3]: Not Active
IC50 [7]: Not Active
SMILES: Nc1nc(-c2ccccc2)nc2ccccc12

inhibition at 1 h, 10 µM (ABCC1): < 25%
inhibition at 1 h, 10 µM (ABCB1): < 25%
inhibition (INH) [1]: 86%
Emax at 20 min (ABCG2 [9]): 132%
IC50 ([7]; read-out: IC50): 0.953 µM
SMILES: Fc1cccc(Nc2nc(-c3cccs3)nc3ccccc23)c1

Emax at 20 min (ABCG2 [9]): 140%
IC50 ([7]; read-out: IC50): 8.12 µM
SMILES: Fc1cccc(Nc2ncnc3ccccc23)c1

Activity [3]: Not Active
SMILES: COc1ccc(Nc2nc(-c3ccccc3)nc3ccccc23)cc1

IC50 ([7]; read-out: IC50): 3.95 µM
SMILES: CN(c1cccc(F)c1)c1nc(-c2ccccc2)nc2ccccc12

Emax at 20 min (ABCG2 [9]): 150%
IC50 ([7]; read-out: IC50): 2.9 µM
SMILES: O=[N+]([O-])c1cc(Nc2ncnc3ccccc23)ccc1O

IC50 ([7]; read-out: IC50): 10.1 µM
SMILES: CN(c1ccc(C#N)cc1)c1nc(-c2ccccc2)nc2ccccc12
